The source of these data is ChEMBL document CHEMBL1135501, “Synthesis and biological evaluation at nicotinic acetylcholine receptors of N-arylalkyl- and N-aryl-7-azabicyclo[2.2.1]heptanes” (J Med Chem, 2002).

The structures appear in SMILES notation.

The test system of assay [1] is Mus musculus. As to the kind of experiment: In vivo analgesic agonist activity after subcutaneous administration, using tail-flick assay. Format: functional. Conditions: sc. An outline of the steps: (§1)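 Male CD-1 mice (25-35 g) were dosed subcutaneously on the back at 10 mL/kg. Tail-flick latency to a focused light beam was read by photocell as the mean of two trials, with a 12 s cutoff. Percent effect was (test − baseline)/(12 − baseline latency). ED50 with CI95 came from nonlinear regression of dose-response curves.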

Assay [2] has as its system Mus musculus. As to the kind of experiment: In vivo analgesic agonist activity after subcutaneous administration, using hotplate assay. Format: functional. As to conditions: sc. An outline of the steps:
(§2)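 Male CD-1 mice (25-35 g) were dosed subcutaneously on the back at 10 mL/kg. Hotplate held at 52 °C; latency was timed to hind-paw lick or jump. Percent effect was calculated as (test − baseline latency)/(12 − baseline latency). ED50 with CI95 came from nonlinear regression of dose-response curves.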

Assay [3] addresses T1, Neuronal acetylcholine receptor; alpha4/beta2 (Rattus norvegicus, UniProt P09483+P12390). As to the kind of experiment: In vitro binding affinity by inhibiting [3H]cytisine binding in rat brain tissue at Nicotinic acetylcholine receptor alpha4-beta2. Type of assay: tissue-based.
Assay [4] concerns the target T1, Neuronal acetylcholine receptor; alpha4/beta2. As to the kind of experiment: In vitro binding affinity by inhibiting [3H]dopamine release in rat brain tissue at Nicotinic acetylcholine receptor alpha4-beta2. Format: functional, tissue-based.
Assay [5] addresses T2, Neuronal acetylcholine receptor; alpha4/beta2 (Rattus norvegicus) (UniProt P09483+P12390). As to the kind of experiment: In vitro inhibition of [3H]cytisine binding in rat brain tissue at Nicotinic acetylcholine receptor alpha4-beta2 at 100 uM. Format: tissue-based.
The target in assay [6] is T2, Neuronal acetylcholine receptor; alpha4/beta2 (Rattus norvegicus). In words: In vitro % inhibition of [3H]cytisine binding in rat brain tissue at Nicotinic acetylcholine receptor alpha4-beta2 at 100 uM. Type of assay: tissue-based.
Assay [7] concerns Mus musculus. As to the kind of experiment: In vivo analgesic activity was measured in mouse upon subcutaneous administration using hotplate assay. Type of assay: functional. Conditions: sc. Put shortly: as §2
The test system of assay [8] is Mus musculus. In words: In vivo analgesic activity was measured in mouse upon subcutaneous administration using tail-flick assay. As to conditions: sc. Format: functional. An outline of the steps: as §1
Assay [9] deals with T1, Neuronal acetylcholine receptor; alpha4/beta2. In words: In vitro binding affinity by inhibiting [3H]dopamine release in rat brain tissue at aNicotinic acetylcholine receptor alpha4-beta2. Type of assay: functional, tissue-based. Put shortly:
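Striatal slices (250 µm) from male Sprague-Dawley rats were loaded with 15 nM [3H]dopamine plus 0.1 mM ascorbic acid at 37 °C for 30 min in oxygenated Krebs-HEPES buffer pH 7.4, with domperidone present after loading. Slices were superfused with a 2 min test-drug pulse (S1), then 10 mM K+ for 2 min (S2). Five drug concentrations were used; S1/S2 fractional release ratios gave EC50.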

The target is the same in assay [10]. As to the kind of experiment: in vitro binding affinity by inhibiting [3H]cytisine binding in rat brain tissue at Nicotinic acetylcholine receptor alpha4-beta2.
Assay [11] concerns the target T2, Neuronal acetylcholine receptor; alpha4/beta2 (Rattus norvegicus). In words: In vitro inhibition of [3H]cytisine binding in rat brain tissue at Nicotinic acetylcholine receptor alpha4-beta2. Type of assay: tissue-based. As to conditions: concentration not given here. Put shortly:
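Membranes were spun at 35 000g and resuspended. They were preincubated on ice for 5 min with test drug, then given 3.5 nM [3H]cytisine for 90 min at 2 °C. Nonspecific binding was taken with 1 mM (-)-nicotine. Drug concentrations were run in triplicate, with filtration and scintillation counting.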

T1 sequence (P09483 whole entry): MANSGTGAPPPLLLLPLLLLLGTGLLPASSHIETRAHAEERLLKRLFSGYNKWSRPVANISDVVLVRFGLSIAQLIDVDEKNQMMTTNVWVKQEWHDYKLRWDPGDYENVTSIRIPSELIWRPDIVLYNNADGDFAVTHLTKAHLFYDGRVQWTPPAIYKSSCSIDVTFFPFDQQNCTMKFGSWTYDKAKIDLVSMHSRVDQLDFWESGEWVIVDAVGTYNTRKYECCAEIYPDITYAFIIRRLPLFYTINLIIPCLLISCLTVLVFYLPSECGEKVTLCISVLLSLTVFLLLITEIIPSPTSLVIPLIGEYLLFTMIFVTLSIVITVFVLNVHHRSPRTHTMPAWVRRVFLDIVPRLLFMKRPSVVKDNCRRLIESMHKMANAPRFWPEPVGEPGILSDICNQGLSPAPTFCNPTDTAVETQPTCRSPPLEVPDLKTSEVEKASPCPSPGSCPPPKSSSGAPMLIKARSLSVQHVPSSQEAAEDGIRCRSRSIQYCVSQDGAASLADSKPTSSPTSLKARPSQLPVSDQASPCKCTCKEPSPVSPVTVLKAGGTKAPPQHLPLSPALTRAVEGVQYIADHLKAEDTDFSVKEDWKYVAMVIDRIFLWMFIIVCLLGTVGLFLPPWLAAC
T1 sequence (P12390 whole entry): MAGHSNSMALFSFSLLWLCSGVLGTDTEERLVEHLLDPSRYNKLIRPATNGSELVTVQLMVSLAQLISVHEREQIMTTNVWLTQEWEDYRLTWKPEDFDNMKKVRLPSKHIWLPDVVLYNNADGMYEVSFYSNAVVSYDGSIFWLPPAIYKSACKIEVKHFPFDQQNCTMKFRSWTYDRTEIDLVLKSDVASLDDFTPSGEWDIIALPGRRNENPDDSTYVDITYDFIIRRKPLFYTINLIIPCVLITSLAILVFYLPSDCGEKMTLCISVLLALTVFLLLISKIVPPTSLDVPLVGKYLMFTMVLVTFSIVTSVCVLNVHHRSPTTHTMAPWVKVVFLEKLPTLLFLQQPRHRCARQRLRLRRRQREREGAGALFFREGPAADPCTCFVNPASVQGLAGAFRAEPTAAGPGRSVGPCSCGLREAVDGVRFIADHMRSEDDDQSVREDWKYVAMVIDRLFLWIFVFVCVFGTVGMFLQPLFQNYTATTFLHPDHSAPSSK

As to `Clc1ccc(CN2C3CCC2CC3)cn1`, the 50% effective dose (ED50) was 11.1 mg/kg with Mus musculus [1] and 12.2 mg/kg with Mus musculus [2]. Further, affinity in assay [3] was put at a Ki of 245 nM. In assay [4], this compound had an EC50 of 79 nM.
Consider `Ic1ccc(N2C3CCC2CC3)nc1`, for which, in [5], the inhibition was less than 50%.
In the case of `c1cc(N2C3CCC2CC3)ccn1`, the inhibition in [5] was less than 50%.
The same measure, in the same setting: the same measure for `c1cncc(N2C3CCC2CC3)c1`: less than 50%.
For the compound `c1ccc2c(N3C4CCC3CC4)cncc2c1`, in assay [5], the inhibition was less than 50%.
`c1ccc(N2C3CCC2CC3)nc1`: in assay [5], the inhibition is less than 50%.
`COc1ccc(N2C3CCC2CC3)cn1` had an inhibition in [5] of less than 50%.
Same read-out and setting: as for `c1ccc2ncc(N3C4CCC3CC4)cc2c1`, the figure is less than 50%.
Compound `c1cncc(CCN2C3CCC2CC3)c1` showed a Ki in [3] of 2230 nM.
`c1ccc(CN2C3CCC2CC3)nc1`: the Ki in assay [3] turned out to be 31300 nM.
Turning to `Cc1ccc(N2C3CCC2CC3)cc1`, in [6], the inhibition is less than 50%.
`c1cc(CN2C3CCC2CC3)ccn1` showed an inhibition in assay [5] of less than 50%.
On to `c1cncc(CN2C3CCC2CC3)c1`, for which the ED50 was found to be 5.36 mg/kg in the assay with Mus musculus [7] and 12.4 mg/kg in the assay with Mus musculus [8]. Further, the Ki in assay [3] came out at 98 nM. In assay [9], this compound registered an EC50 of 1.4 nM.
As to `O=c1cccc2n1C[C@@H]1CNC[C@H]2C1` [CYTISINICLINE], the inhibition constant (Ki) in assay [10] is 4.2 nM. In [4], this compound returned an EC50 of 8.8 nM.
With `Clc1ccc(C2CC3CCC2N3)cn1` (stereo in doubt; 1) [EPIBATIDINE], the ED50 in the assay with Mus musculus [1] stood at 0.00046 mg/kg; with Mus musculus [2], 0.00072 mg/kg.
With `c1ccc2nc(CN3C4CCC3CC4)ccc2c1`, in [11], the inhibition was less than 50%.
